From ChEMBL document CHEMBL5653623 (J Pharmacol Exp Ther, 2015)
Activity calls are given as the source filed them. No cut-off for these calls is given here.

How the values were obtained:
[1] = target: Mitogen-activated protein kinase kinase kinase 14 (Homo sapiens, UniProt Q99558); assay: Inhibition of MAP3K14 (unknown origin)
[2] = target: Dual specificity protein kinase CLK2 (Homo sapiens, UniProt P49760); assay: Inhibition of CLK2 (unknown origin)
[3] = target: 5-hydroxytryptamine receptor 2B (Homo sapiens, UniProt P41595); assay: Inhibition of serotonin 5-HT2B (unknown origin)
In short: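 Radioligand binding selectivity screen was run at 10 μM, mean of three determinations. Where inhibition exceeded 50%, full concentration-displacement curves were run in triplicate and IC50 was obtained by nonlinear least-squares regression.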

[4] = AUC in C57Bl/6 mouse at 2 mg/kg, iv measured after 480 mins by LC-MS/MS analysis; type: ADME, organism-based; conditions: in vivo
In short: (§1)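 Male C57Bl/6 mice (20-25 g) given a single IV dose (2 mg/kg) or oral dose (10 mg/kg). Blood was sampled at 5, 15, 30, 60, 120, 240, 360 and 480 min and plasma prepared by centrifugation. Plasma drug levels were measured by LC/MS/MS. Values are mean (CV%), N=3.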

[5] = MRT in C57Bl/6 mouse at 2 mg/kg, iv measured after 480 mins by LC-MS/MS analysis; type: ADME, organism-based; conditions: in vivo; in short: as §1
[6] = AUC in C57Bl/6 mouse at 10 mg/kg, po measured after 480 mins by LC-MS/MS analysis; type: ADME, organism-based; conditions: in vivo; in short: as §1
[7] = Unbound fraction in C57Bl/6 mouse brain; type: ADME, tissue-based
In short: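 Plasma and brain binding were determined by equilibrium dialysis at 1 μM.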

[8] = Unbound brain concentration in C57Bl/6 mouse at 3 mg/kg, po administered for 1 hr; type: ADME, organism-based; conditions: in vivo
[9] = Unbound brain concentration in C57Bl/6 mouse at 1 mg/kg, po administered for 1 hr; type: ADME, organism-based; conditions: in vivo
[10] = target: Leucine-rich repeat serine/threonine-protein kinase 2 (Mus musculus) (UniProt Q5S006); assay: In vivo inhibition of LRRK2 in C57Bl/6 mouse brain assessed as decrease in pSer935 LRRK2 measured after 1 hr by Western blotting analysis; type: functional, organism-based; conditions: dose 1-100 mg/kg, route po
In short: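 Male C57Bl/6 mice, 20-25 g. Single oral dose of 1-100 mg/kg suspended in 30% Captisol (10 mL/kg), or vehicle, given 1 h before CO2 euthanasia. Cortex frozen on dry ice and pSer935 LRRK2 read by Western blot. n = 5 per group.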

[11] = Toxicity in C57Bl/6 mouse assessed as lower food intake measured after 1 to 3 days; conditions: in vivo, time 1-3 day
In short: (§2)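 Male C57Bl/6 mice, singly housed on a reversed 12 h light cycle, were fed diet formulated to give 3, 10, 30, 60 or 120 mg/kg/day (assumes 3 g/day intake) or untreated diet for 11 days. Body weight and food intake were monitored. Spontaneous locomotion and rearing were recorded over 60 min. On day 11, mice were euthanized 4, 8 or 24 h after dark onset and plasma and brain drug levels measured; n = 5 per group.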

[12] = target: Leucine-rich repeat serine/threonine-protein kinase 2 (Mus musculus) (UniProt Q5S006); assay: In vivo inhibition of LRRK2 in C57Bl/6 mouse brain assessed as inhibition of pSer935 LRRK2 administered for 11 days and measured after 24 hrs by Western blotting analysis; type: functional, organism-based; conditions: dose 3-120 mg/kg, time 11.0 day
In short: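 Male C57Bl/6 mice, singly housed on a reversed light cycle. Fed drug diet targeted to 3, 10, 30, 60 or 120 mg/kg/day (assuming 3 g/day intake), or untreated diet, for 11 days. Killed 4, 8 or 24 h after dark-cycle onset, n = 5 per group. Cortex immunoblotted for pSer935/total LRRK2 and total LRRK2/GAPDH. Total LRRK2 detected with MJFF2 antibody.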

[13] = target: Leucine-rich repeat serine/threonine-protein kinase 2 (Mus musculus) (UniProt Q5S006); assay: In vivo inhibition of LRRK2 in C57Bl/6 mouse kidney assessed as total LRRK2 protein level administered for 11 days and measured after 4 hrs by Western blotting analysis; type: functional, organism-based; conditions: dose 3-120 mg/kg, time 11.0 day
In short: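 Same 11-day in-diet design in male C57Bl/6 mice: 3-120 mg/kg/day or untreated diet, killed 4, 8 or 24 h after dark-cycle onset, n = 5 per group. Kidneys dissected for Western blot of pSer935 and total LRRK2, with total LRRK2 detected by MJFF-2 antibody.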

[14] = Effect on spontaneous locomotor activity in C57Bl/6 mouse assessed as distance traveled administered for 11 days by truScan photo beam activity system analysis; type: toxicity; conditions: in vivo, 264 h, time 11 day; in short: as §2
Mus musculus [15] = assay: Effect on behavioral changes in 14 weeks old MitoPark mouse striatum assessed as dopamine level at 30 mg/kg/day by HPLC analysis; type: functional
In short: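 Striatum from MitoPark mice on diet targeting 30 mg/kg/day or vehicle diet (wild-type littermate controls) was homogenized by sonication in 0.1 M acid at 0.1 g/mL. Samples were held 60 min at 4 °C and centrifuged. Dopamine, DOPAC and HVA were measured by HPLC with electrochemical detection against a 3,4-DHBA internal standard and standard curves. Mean ± SEM.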

Mus musculus [16] = assay: Effect on behavioral changes in 14 weeks old MitoPark mouse striatum assessed as TH level at 30 mg/kg/day by […] relative to control; type: functional
In short: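 Striatal protein (20 μg) from diet-treated MitoPark and wild-type mice was denatured at 70 °C for 10 min and run on 3-8% Tris-acetate gels. Blots were probed with anti-tyrosine hydroxylase and anti-GAPDH overnight at 4 °C, then an HRP secondary. TH is expressed as % of control.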

[17] = target: Leucine-rich repeat serine/threonine-protein kinase 2 (Mus musculus) (UniProt Q5S006); assay: In vivo inhibition of LRRK2 in 20 weeks old MitoPark mouse lung assessed as reduction in pSer935 LRRK2 level at 30 mg/kg/day administered for 15 weeks by Western blotting analysis; type: functional, organism-based
In short: (§3)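 MitoPark mice on drug-containing diet targeted to 30 mg/kg/day from 5 weeks of age, with the diet reformulated every 3 weeks to hold the target. Untreated-diet MitoPark and wild-type littermate controls. Killed by CO2 at 20 weeks of age. Lung and kidney taken from 5 mice per group for pSer935 and total LRRK2 immunoblots.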

[18] = target: Leucine-rich repeat serine/threonine-protein kinase 2 (Mus musculus) (UniProt Q5S006); assay: In vivo inhibition of LRRK2 in 20 weeks old MitoPark mouse lung assessed as reduction in total LRRK2 protein level at 30 mg/kg/day administered for 15 weeks by Western blotting analysis; type: functional, organism-based; in short: as §3
[19] = target: Leucine-rich repeat serine/threonine-protein kinase 2 (Mus musculus) (UniProt Q5S006); assay: In vivo inhibition of LRRK2 in 20 weeks old MitoPark mouse kidney assessed as reduction in total LRRK2 protein level at 30 mg/kg/day administered for 15 weeks by Western blotting analysis; type: functional, organism-based; in short: as §3
Mus musculus [20] = assay: Effect on histological changes in 20 weeks old MitoPark mouse kidney assessed as accumulation of pigment in renal cortical tubules at 30 mg/kg/day administered for 15 weeks by hematoxylin and eosin staining based microscopic analysis; type: functional, organism-based
In short: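 MitoPark mice were fed diet targeting 30 mg/kg/day or vehicle for 15 weeks and euthanized at 20 weeks of age (n=5/group). Kidney and lung were fixed in 10% neutral buffered formalin, paraffin-embedded, sectioned at 5 µm, H&E-stained and examined microscopically.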

Leucine-rich repeat serine/threonine-protein kinase 2 (Mus musculus), sequence (Q5S006 whole entry): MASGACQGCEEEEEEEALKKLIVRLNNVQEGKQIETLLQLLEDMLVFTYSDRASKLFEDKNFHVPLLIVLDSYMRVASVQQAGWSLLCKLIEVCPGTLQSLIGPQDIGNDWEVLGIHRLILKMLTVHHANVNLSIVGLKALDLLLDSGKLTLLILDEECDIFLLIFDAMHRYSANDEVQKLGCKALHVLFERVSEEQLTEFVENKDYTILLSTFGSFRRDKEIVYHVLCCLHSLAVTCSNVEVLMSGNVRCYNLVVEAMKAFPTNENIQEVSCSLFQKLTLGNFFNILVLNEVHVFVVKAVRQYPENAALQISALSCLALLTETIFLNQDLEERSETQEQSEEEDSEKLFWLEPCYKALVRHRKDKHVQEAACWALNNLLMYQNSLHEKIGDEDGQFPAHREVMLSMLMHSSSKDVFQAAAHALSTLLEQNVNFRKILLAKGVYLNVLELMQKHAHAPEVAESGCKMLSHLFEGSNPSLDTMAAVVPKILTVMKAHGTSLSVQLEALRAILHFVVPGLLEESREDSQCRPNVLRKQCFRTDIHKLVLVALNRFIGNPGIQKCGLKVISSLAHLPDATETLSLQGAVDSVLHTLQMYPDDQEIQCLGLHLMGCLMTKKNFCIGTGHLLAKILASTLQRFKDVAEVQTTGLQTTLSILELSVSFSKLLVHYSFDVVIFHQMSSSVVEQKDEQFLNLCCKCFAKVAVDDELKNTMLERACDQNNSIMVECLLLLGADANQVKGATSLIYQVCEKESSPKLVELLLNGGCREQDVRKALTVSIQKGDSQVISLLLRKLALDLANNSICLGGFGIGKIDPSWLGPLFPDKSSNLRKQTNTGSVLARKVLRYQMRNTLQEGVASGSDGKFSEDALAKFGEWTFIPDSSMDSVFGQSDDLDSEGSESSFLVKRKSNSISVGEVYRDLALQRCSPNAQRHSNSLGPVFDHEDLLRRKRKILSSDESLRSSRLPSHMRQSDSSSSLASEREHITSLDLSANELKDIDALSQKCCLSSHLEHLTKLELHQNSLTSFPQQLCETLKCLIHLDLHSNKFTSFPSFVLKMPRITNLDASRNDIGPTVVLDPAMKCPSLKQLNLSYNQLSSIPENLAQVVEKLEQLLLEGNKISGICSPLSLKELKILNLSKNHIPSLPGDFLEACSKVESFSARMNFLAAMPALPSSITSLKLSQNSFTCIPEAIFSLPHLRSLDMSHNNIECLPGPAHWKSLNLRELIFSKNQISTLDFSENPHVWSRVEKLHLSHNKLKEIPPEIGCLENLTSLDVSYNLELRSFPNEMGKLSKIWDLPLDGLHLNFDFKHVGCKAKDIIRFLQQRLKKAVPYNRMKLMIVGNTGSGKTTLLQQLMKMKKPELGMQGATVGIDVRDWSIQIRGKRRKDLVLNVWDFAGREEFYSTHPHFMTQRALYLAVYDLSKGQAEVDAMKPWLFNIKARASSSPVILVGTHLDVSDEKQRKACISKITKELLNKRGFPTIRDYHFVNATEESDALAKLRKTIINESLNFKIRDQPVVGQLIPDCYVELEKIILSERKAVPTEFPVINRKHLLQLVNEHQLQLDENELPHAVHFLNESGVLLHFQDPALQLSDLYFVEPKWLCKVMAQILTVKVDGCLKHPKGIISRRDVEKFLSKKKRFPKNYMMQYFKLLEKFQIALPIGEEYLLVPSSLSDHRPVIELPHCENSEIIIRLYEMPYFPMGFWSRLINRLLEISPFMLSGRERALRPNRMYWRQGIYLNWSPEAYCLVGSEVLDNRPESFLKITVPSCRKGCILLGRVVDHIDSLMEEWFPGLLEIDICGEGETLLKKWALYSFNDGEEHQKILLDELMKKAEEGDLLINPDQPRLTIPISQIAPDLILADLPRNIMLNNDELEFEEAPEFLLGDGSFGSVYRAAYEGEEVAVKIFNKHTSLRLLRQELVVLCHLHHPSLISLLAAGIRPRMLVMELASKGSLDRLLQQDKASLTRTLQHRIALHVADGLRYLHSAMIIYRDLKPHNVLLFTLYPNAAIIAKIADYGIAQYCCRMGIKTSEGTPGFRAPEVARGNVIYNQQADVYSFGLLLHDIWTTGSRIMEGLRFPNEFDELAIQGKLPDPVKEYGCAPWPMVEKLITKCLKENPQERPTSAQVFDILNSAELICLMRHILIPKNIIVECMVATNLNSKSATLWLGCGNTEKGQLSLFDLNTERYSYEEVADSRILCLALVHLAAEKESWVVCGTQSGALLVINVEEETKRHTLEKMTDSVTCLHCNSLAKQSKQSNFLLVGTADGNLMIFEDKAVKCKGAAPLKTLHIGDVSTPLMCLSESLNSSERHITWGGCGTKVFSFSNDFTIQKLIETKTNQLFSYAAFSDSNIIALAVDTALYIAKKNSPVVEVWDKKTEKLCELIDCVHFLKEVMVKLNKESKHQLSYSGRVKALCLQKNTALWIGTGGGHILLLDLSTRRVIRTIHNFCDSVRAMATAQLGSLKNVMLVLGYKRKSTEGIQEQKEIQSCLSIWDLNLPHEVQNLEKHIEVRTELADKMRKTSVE
Mitogen-activated protein kinase kinase kinase 14, sequence (Q99558 whole entry): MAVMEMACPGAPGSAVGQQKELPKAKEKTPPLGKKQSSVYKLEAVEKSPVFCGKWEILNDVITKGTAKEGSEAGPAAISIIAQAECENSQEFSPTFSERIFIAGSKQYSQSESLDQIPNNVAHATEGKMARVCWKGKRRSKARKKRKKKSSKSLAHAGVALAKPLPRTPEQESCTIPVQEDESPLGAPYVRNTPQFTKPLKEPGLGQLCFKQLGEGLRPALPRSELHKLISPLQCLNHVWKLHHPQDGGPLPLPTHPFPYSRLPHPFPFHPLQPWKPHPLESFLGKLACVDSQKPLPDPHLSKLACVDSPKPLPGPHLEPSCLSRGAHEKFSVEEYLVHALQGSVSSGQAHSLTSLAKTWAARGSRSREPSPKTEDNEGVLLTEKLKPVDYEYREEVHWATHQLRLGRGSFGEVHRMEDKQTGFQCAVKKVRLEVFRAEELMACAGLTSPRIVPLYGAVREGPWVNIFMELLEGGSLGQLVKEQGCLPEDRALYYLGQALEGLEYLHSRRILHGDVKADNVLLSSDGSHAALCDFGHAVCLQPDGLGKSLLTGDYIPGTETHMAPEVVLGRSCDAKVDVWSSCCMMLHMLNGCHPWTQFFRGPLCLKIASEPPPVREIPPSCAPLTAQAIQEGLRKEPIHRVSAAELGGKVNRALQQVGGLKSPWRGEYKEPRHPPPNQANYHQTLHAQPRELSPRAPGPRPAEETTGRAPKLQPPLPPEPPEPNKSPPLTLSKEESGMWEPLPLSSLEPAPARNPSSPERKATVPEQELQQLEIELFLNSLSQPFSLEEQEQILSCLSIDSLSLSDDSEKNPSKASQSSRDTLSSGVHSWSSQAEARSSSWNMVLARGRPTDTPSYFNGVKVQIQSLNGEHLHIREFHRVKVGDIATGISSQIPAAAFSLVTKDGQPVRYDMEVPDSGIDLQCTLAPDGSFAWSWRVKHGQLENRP
Dual specificity protein kinase CLK2, sequence (P49760 whole entry): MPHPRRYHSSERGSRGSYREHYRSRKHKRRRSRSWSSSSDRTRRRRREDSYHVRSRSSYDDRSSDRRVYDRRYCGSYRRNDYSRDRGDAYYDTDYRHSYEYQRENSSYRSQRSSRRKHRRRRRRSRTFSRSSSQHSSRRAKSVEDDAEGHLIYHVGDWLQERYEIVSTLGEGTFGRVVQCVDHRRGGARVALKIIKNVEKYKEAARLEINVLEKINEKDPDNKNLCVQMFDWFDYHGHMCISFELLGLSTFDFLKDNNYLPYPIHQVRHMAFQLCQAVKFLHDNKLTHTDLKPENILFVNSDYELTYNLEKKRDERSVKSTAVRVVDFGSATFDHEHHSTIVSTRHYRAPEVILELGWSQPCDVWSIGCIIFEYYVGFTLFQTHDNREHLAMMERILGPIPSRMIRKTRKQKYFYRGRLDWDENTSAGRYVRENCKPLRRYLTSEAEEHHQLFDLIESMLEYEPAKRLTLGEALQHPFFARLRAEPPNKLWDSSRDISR
5-hydroxytryptamine receptor 2B, sequence (P41595 whole entry): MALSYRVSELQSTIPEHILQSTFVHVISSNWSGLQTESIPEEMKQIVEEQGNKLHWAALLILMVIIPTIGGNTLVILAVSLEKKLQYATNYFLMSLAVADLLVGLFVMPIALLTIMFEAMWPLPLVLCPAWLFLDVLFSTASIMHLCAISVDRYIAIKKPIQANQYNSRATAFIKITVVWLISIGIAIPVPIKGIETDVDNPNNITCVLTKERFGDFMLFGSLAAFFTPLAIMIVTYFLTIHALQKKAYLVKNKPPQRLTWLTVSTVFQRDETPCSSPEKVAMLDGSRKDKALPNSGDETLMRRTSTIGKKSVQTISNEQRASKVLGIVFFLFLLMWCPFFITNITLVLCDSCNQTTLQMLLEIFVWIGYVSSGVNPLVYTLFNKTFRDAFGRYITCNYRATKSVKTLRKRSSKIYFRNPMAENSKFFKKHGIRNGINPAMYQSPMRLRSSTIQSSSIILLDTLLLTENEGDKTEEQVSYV

IC50 [1]: 244 nM | IC50 [2]: 605 nM | IC50 [3]: 1200 nM | AUC at 8 h [4]: 0.664 µM·h | MRT [5]: 2.7 h | AUC at 8 h [6]: 1.5 µM·h | fraction unbound [7]: 0.009 | Drug uptake(free) [8]: 2.4 nM | Drug uptake(free) [9]: 0.6 nM | inhibition [10]: Dose-Dependent Effect | inhibition [12]: Dose-Dependent Effect | inhibition [13]: Dose-Dependent Effect | inhibition [17]: Active | inhibition [18]: Active | inhibition [19]: Active
SMILES: C[C@@H]1CN(c2cc(-c3n[nH]c4ccc(OC5(C)CC5)cc34)ncn2)C[C@H](C)O1 [MLi-2]
Activity [11]: Toxic | Activity [14]: Non-Toxic | Activity (Mus musculus [15]): 1105 ng/g | Activity (Mus musculus [16]): 42.6% | Activity (Mus musculus [20]): inactive
